The source of these data is ChEMBL document CHEMBL4359929, “Piperidine and piperazine inhibitors of fatty acid amide hydrolase targeting excitotoxic pathology” (Bioorg Med Chem, 2019).

The target of series [1] is T1, Fatty-acid amide hydrolase 1 (Homo sapiens) (UniProt O00519).
T1 sequence (whole entry): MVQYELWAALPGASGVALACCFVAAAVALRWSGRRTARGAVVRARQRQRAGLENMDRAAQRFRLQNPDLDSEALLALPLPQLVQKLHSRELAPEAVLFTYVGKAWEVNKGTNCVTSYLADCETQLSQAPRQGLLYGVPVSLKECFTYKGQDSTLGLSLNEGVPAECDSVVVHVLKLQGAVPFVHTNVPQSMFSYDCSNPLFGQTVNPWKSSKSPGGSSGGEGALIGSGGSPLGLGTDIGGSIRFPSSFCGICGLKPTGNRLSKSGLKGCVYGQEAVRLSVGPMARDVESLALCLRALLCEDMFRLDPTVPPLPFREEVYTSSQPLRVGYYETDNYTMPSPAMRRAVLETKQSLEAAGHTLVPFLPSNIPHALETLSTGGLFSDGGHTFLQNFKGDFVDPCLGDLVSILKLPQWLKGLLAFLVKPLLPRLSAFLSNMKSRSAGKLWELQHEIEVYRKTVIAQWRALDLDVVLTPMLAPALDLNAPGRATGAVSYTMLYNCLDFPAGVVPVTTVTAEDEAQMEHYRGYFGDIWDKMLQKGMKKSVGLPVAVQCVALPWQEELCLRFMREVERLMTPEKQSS
The series is described as follows: Inhibition of human recombinant MBP-tagged FAAH expressed in Escherichia coli cells at 1 uM using AAMCA as substrate incubated for 15 mins followed by substrate addition and measured after every 20 mins for 4 hrs by fluorescence based assay relative to control. The procedure, abridged:
(§1)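 Fluorescent FAAH assay with arachidonoyl 7-amino-4-methylcoumarin amide as substrate; compound tested at a single concentration of 1 µM; percent inhibition reported.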

The target in series [2] is T2, Fatty-acid amide hydrolase 1 (Rattus norvegicus) (UniProt P97612).
T2 sequence (whole entry): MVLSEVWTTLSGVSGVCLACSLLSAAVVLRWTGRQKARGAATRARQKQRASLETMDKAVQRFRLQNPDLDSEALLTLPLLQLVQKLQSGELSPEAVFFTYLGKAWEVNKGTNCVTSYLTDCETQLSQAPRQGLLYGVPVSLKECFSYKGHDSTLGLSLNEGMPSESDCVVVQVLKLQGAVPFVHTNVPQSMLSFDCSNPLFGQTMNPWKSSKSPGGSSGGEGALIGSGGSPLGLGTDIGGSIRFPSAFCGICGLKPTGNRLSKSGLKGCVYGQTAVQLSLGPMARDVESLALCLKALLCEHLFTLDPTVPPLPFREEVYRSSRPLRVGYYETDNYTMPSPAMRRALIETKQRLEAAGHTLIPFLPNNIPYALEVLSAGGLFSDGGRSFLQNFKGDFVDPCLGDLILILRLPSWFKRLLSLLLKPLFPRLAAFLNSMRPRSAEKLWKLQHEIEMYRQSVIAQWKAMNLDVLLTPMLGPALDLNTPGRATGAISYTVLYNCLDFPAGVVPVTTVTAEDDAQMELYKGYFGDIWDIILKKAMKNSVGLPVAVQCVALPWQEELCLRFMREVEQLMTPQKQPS
Briefly: Inhibition of rat recombinant His/GST-tagged FAAH expressed in Escherichia coli cells at 1 uM using AAMCA as substrate incubated for 15 mins followed by substrate addition and measured after every 20 mins for 4 hrs by fluorescence based assay relative to control. Put shortly:
as §1

Series [3] deals with Cannabinoid receptor 1 (Rattus norvegicus) (UniProt P20272). The series is described as follows: Displacement of [3H]CP55940 from CB1 receptor in rat brain by competition-equilibrium binding analysis. In kind it is tissue-based. Put shortly: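 Rat brain membranes as CB1 source; competition-equilibrium binding against [3H]CP-55,940.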
Target sequence in this assay (P20272 whole entry): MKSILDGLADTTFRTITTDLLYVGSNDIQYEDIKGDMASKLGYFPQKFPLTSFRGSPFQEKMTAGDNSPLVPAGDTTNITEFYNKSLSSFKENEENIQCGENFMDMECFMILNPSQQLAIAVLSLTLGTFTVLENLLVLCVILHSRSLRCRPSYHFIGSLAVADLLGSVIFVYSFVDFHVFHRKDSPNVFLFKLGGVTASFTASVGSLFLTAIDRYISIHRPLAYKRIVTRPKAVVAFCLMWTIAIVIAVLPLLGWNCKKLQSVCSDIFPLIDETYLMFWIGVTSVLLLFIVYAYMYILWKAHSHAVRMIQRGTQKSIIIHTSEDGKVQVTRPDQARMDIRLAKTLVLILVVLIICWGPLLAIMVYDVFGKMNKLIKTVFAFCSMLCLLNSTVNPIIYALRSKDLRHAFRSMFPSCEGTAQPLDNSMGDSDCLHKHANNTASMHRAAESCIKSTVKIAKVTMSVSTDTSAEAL
For series [4], the target named is Cannabinoid receptor 2 (Mus musculus) (UniProt P47936). The series is described as follows: Displacement of [3H]CP55940 from mouse CB2 receptor expressed in HEK293 cells by competition-equilibrium binding analysis. The class given is cell-based. The procedure, abridged: (§2)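 HEK293 cell membranes expressing mouse or human CB2; competition-equilibrium binding against [3H]CP-55,940.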
For orientation: In a radioligand displacement assay an active substance lowers the binding of a labelled ligand.

Series [5] has as its target Cannabinoid receptor 2 (Homo sapiens) (UniProt P34972). Briefly: Displacement of [3H]CP55940 from human CB2 receptor expressed in HEK293 cells by competition-equilibrium binding analysis. In kind it is cell-based. Put shortly: as §2
For series [6], the target named is T3, Monoglyceride lipase (Homo sapiens) (UniProt Q99685).
T3 sequence (whole entry): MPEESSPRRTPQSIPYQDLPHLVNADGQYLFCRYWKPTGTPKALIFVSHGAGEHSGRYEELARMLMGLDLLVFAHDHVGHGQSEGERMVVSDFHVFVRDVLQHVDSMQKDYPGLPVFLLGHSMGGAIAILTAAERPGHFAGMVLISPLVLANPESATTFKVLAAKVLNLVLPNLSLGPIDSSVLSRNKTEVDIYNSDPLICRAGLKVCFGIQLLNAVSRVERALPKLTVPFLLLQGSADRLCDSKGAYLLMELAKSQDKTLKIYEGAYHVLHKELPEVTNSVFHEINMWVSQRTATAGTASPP
To be noted: at 1 µM.

For series [7], the target named is Cannabinoid receptor 1 (Rattus norvegicus) (UniProt P20272). The series is described as follows: Displacement of [3H]CP55940 from CB1 receptor in rat brain by competition-equilibrium binding analysis.
Target sequence in this assay (P20272 whole entry, looked up): as the sequence (P20272 whole entry) above
Series [8] has as its target T4, Fatty-acid amide hydrolase 1 (Homo sapiens, UniProt O00519).
T4 sequence (O00519 whole entry): T1 sequence (whole entry)
Briefly: Inhibition of human recombinant MBP-tagged FAAH expressed in Escherichia coli cells using AAMCA as substrate incubated for 15 mins followed by substrate addition and measured after every 20 mins for 4 hrs by fluorescence based assay. The procedure, abridged: (§3)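 Fluorescent enzyme assay in throughput format. Human recombinant FAAH or purified rat FAAH used arachidonoyl 7-amino-4-methylcoumarin amide as substrate; human recombinant MGL was run by a similar fluorometric procedure.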

For series [9], the target named is T5, Fatty-acid amide hydrolase 1 (Rattus norvegicus, UniProt P97612).
T5 sequence (P97612 whole entry): T2 sequence (whole entry)
Briefly: Inhibition of rat recombinant His/GST-tagged FAAH expressed in Escherichia coli cells using AAMCA as substrate incubated for 15 mins followed by substrate addition and measured after every 20 mins for 4 hrs by fluorescence based assay. The procedure, abridged:
as §3

The next series addresses T6, Monoglyceride lipase (Homo sapiens, UniProt Q99685).
T6 sequence (Q99685 whole entry): T3 sequence (whole entry)
Briefly: Inhibition of human recombinant His-tagged MGL expressed in Escherichia coli BL21 DE3 cells using AHMMCE as substrate preincubated with enzyme for 15 mins followed by substrate addition and measured after every 15 mins for 3 hrs by fluorescence based assay. Put shortly:
as §3

Series [10] is described as follows: Stability in human liver microsomes assessed as half life. The class given is ADME, Microsome. Put shortly: (§4)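 Stability assessed as half-life in human, rat and mouse plasma and gastric fluid, and in human, rat and mouse liver microsomal preparations.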
On the technique in general: Liver microsomes are vesicles of endoplasmic reticulum, rich in cytochrome P450 enzymes.

Series [11] is described as follows: Stability in rat liver microsomes assessed as half life. The class given is ADME, Microsome. Put shortly: as §4
Series [12] in a line: Stability in mouse liver microsomes assessed as half life. The class given is ADME, Microsome. The procedure, abridged: as §4
Series [13] is described as follows: Stability in human plasma assessed as half life. The class given is ADME, cell-free. The procedure, abridged: as §4
Series [14] is described as follows: Stability in rat plasma assessed as half life. The class given is ADME, cell-free. Put shortly: as §4
Series [15] in a line: Stability in mouse plasma assessed as half life. In kind it is ADME, cell-free. Put shortly:
as §4

Series [16] in a line: Stability in human gastric fluid assessed as half life. In kind it is ADME, tissue-based, Gastric juice. The procedure, abridged:
as §4

The nature of series [17]: Stability in rat gastric fluid assessed as half life. In kind it is ADME, tissue-based, Gastric juice. The procedure, abridged: as §4
A short description of series [18]: Stability in mouse gastric fluid assessed as half life. In kind it is ADME, tissue-based, Gastric juice. The procedure, abridged:
as §4

Series [19] in a line: Drug concentration in plasma (unknown origin) at 2 mg/kg, iv measured after 15 mins. In kind it is ADME, organism-based. Put shortly: (§5)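 Cassette pharmacokinetics: compounds given together at 2 mg/kg iv; brain and plasma levels (µg/mL) measured at 15 min.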
Series [20] in a line: Drug concentration in brain (unknown origin) at 2 mg/kg, iv measured after 15 mins. To be noted: read-out: Ct. In kind it is ADME, organism-based. The procedure, abridged: as §5
The species named for series [21] is Homo sapiens. Briefly: Selectivity ratio of IC50 for human recombinant His-tagged MGL expressed in Escherichia coli BL21 DE3 cells to IC50 for human recombinant MBP-tagged FAAH expressed in Escherichia coli cells by fluorescence based assay.
For series [22], the species on record is Homo sapiens. Briefly: Selectivity ratio of IC50 for human full length ABHD6 expressed in Escherichia coli cells to IC50 for human recombinant MBP-tagged FAAH expressed in Escherichia coli cells by fluorescence based assay.
Series [23] is described as follows: Selectivity ratio of IC50 for human recombinant His-tagged MGL expressed in Escherichia coli BL21 DE3 cells to IC50 for rat recombinant His/GST-tagged FAAH expressed in Escherichia coli cells by fluorescence based assay.
Series [24] is described as follows: Selectivity ratio of IC50 for human full length ABHD6 expressed in Escherichia coli cells to IC50 for rat recombinant His/GST-tagged FAAH expressed in Escherichia coli cells by fluorescence based assay.

The source made the active and inactive calls.

In general, IC50 refers to the point on the concentration scale where inhibition reaches its midpoint. The term half-life denotes the time needed for the level to fall by half in the phase considered.

Chain of Cannabinoid receptor 2 (Mus musculus) (P47936 whole entry): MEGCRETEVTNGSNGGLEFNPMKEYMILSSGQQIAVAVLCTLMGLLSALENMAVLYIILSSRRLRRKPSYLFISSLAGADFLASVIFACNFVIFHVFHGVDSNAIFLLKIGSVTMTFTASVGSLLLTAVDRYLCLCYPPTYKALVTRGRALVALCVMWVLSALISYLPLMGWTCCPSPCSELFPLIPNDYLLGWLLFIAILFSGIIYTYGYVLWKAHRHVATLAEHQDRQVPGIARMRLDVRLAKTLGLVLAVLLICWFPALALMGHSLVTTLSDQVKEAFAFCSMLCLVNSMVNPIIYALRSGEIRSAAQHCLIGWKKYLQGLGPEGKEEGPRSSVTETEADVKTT
Chain of Cannabinoid receptor 2 (Homo sapiens) (P34972 whole entry): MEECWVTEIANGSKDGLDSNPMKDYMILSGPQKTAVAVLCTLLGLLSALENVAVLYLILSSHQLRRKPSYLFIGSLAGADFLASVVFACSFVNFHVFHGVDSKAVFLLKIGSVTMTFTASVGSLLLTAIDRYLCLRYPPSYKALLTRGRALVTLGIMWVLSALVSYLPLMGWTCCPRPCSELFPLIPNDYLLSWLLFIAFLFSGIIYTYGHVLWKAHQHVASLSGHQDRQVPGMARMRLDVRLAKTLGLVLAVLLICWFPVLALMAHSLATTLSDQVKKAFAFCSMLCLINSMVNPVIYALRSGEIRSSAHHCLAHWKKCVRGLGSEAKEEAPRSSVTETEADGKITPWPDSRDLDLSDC

`O=C(Nc1cccc(N2CCS(=O)(=O)CC2)c1)N1CCN(c2ccccc2)CC1`: the inhibition entry in [1], in series [2] and in series [6] was “inactive” in each case. In addition, the outcome in series [3], in series [4], in series [5] and in series [7] was inactive.

As for `O=C(Oc1cccc(N2CCS(=O)(=O)CC2)c1)N1CCC(c2ccc(F)cc2)CC1`, the half-maximal inhibitory concentration (IC50) was 10 nM in series [8], 2.3 nM in series [9] and greater than 1000 nM at Monoglyceride lipase. Moreover, the half-life in [10] was 15 to 25 min; in series [11], 15 to 25 min; in series [12] it was 15 to 25 min; in series [13], greater than 60 min; in [14], greater than 60 min; in series [15], greater than 60 min. Besides, the half-life in [16], in [17] and in [18] was greater than 60 min in each case. For the same molecule, the concentration at 0.25 h in series [19] worked out at 474 ng/mL; in series [20] it was 1230 ng/mL. Besides, the Ratio IC50 (in the series filed under Homo sapiens [21]; in the series listed under Homo sapiens [22]; in series [23]; in [24]) was greater than 1000 each time. In addition, the outcome in [3], in series [4], in series [5] and in [7] was inactive.

Regarding `O=C(Nc1cccc(N2CCS(=O)(=O)CC2)c1)N1CCC(c2ccccc2)CC1`, the inhibition result in [1], in series [2] and in [6] was “inactive” in each case. In addition, the result in [3], in series [4], in series [5] and in series [7] was inactive.

For `O=C(Oc1cccc(N2CCOCC2)c1)N1CCC(c2ccc(F)cc2)CC1`, the IC50 in series [8] was 16.3 nM; in [9], 2.93 nM; at Monoglyceride lipase it was greater than 1000 nM. In addition, the half-life in [10] is 15 to 25 min; in [11], 15 to 25 min; in series [12] it was 15 to 25 min; in series [13], greater than 60 min; in series [14], greater than 60 min; in series [15] it was greater than 60 min. Moreover, the half-life in [16], in series [17] and in series [18] was greater than 60 min in each case. For the same molecule, the concentration at 0.25 h was determined as 506 ng/mL in series [19] and 508 ng/mL in [20]. The Ratio IC50 (in the series filed under Homo sapiens [21]; in the series filed under Homo sapiens [22]; in series [23]; in [24]) was greater than 1000 throughout. The outcome in series [3], in series [4], in series [5] and in series [7] was inactive.

For `O=C(Oc1cccc(N2CCS(=O)(=O)CC2)c1)N1CCC(c2ccc(OCCF)cc2)CC1`, the IC50 in series [8] was 21.2 nM; in series [9], 5.5 nM; at Monoglyceride lipase, greater than 1000 nM. For the same molecule, the half-life in [10] was 15 to 25 min; in [11], 15 to 25 min; in series [12], 15 to 25 min; in series [13] it was greater than 60 min; in [14], greater than 60 min; in series [15], greater than 60 min. Further, the half-life in series [16], in series [17] and in series [18] was greater than 60 min in each case. Moreover, the concentration at 0.25 h in series [19] amounted to 388 ng/mL; in series [20] it was 909 ng/mL. In addition, the Ratio IC50 (in the series filed under Homo sapiens [21]; in the series filed under Homo sapiens [22]; in series [23]; in series [24]) was greater than 1000 each time. Further, the result in [3], in series [4], in series [5] and in series [7] was inactive.

For `O=C(Oc1cccc(N2CCS(=O)(=O)CC2)c1)N1CCC2(CC1)COC2`, the IC50 on Monoglyceride lipase is greater than 1000 nM. In addition, the inhibition result in series [1] and in [2] was “inactive” each time. In addition, the Ratio IC50 (in the series listed under Homo sapiens [21]; in the series filed under Homo sapiens [22]; in [23]; in series [24]) was greater than 1000 in each case. Moreover, the outcome in series [3], in series [4], in series [5] and in series [7] was inactive.
